Experimental findings from PubChem BioAssay are described below.

A number with no mark means an inactive call.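 Rule for the calls, unless noted: active = growth inhibition above a set limit, 3 SD over mean compound inhibition, in both replicates (cut at about 43% in these data); inconclusive = above the limit in only one replicate; inactive = at or below the limit in both replicates.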

The nature of the first assay: Restrictive medium S. cerevisiae growth inhibition, OD615, pilot screen of yeast lifespan reduction project, restrictive growth control (AID 706).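 Note: modified DeaD lifespan yeast strain shifted to restrictive glucose medium.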 To be noted: OD615, 48 h, at 10 µM, stronger effect = higher value. The method in brief: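 Assay system: engineered S. cerevisiae DeaD strain; Buffer or medium: CSMM-D glucose medium; Dosing: 10 µM compound, 0.25% DMSO; Times: cell pre-growth 4 h, compound exposure 48 h, 30 °C; Detection: absorbance (optical density) measured at 615 nm.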
In the case of `CCCCOC(=O)c1ccc(NC(=O)CSCc2n[nH]c(=O)[nH]2)cc1`, the growth inhibition is -3.24%.

For `CCNc1nc(NCC)nc(-n2nc(C)cc2C)n1`, the growth inhibition is 4.28%.

Take `CCOC(=O)c1cc(NC(=O)NCc2ccco2)c(C)nc1C`: the growth inhibition is -25.8%.

In the case of `COc1cc2c(=O)n(Cc3ccccc3)c(=O)n(CC(=O)NCC3CCCO3)c2cc1OC` (stereo not given), the growth inhibition was -0.925%.

For the molecule `CCC(CO)N=CC1=C(O)CC(C)(C)CC1=O` (stereo not given), the growth inhibition was -5.8%.

With `COC(=O)CCSCC(=O)Nc1nnc(C)s1`, the growth inhibition is -7.57%.

With `COc1cc(OC)nc(NC(=O)C(C)C)n1`, the growth inhibition is 6.71%.

As for `CC(NC(=O)c1ccco1)C(c1cccs1)N1CCOCC1` (stereo not given), the growth inhibition was 7.38%.

In the case of `CCn1ccnc1C(O)c1cccc(OC)c1OC` (stereo not given), the growth inhibition was -3.01%.

Consider `Cc1cc(C)nc(SCC(=O)Oc2ccc3oc(=O)cc(C)c3c2)n1`, for which the growth inhibition is -10.1%.

Consider `CCCCCn1c(N(C)Cc2ccccc2)nc2c1c(=O)[nH]c(=O)n2C`, for which the growth inhibition is -2.36%.

Turning to `Cc1cc(C)cc(-n2cc3c(=O)n(C)c(=O)n(C)c3c2)c1`, the growth inhibition is -0.345%.

Consider `O=C(C1CC(=O)N(C2CCCC2)C1)N1CCN(c2ccc(F)cc2)CC1` (stereo not given), for which the growth inhibition is 1.6%.

Turning to `COC(=O)C1=CN(C)C=C(C(=O)OC)C1c1ccsc1`, the growth inhibition is -4.37%.

For `CCCC(=O)c1c(NC)cc(C)oc1=O`, the growth inhibition is 4.71%.

For `CCOc1cccc(C2c3c(oc4ccccc4c3=O)C(=O)N2c2ccccn2)c1` (stereo not given), the growth inhibition is -9.72%.

With `CN(C)CCNC(=O)c1ccc2c(c1)N(Cc1ccc(F)cc1)CCS2`, the growth inhibition is 0.095%.

Turning to `COc1ccc2cc(CCNC(=O)C3CCCC3)c(=O)[nH]c2c1`, the growth inhibition was -9.8%.

As to `Cc1cc(C(=O)CN2CC(C)OC(C)C2)c(C)n1-c1ccccc1` (stereo not given), the growth inhibition is -5.6%.

For `Cc1ccc2oc(=O)c3cc(C(=O)NCc4ccco4)sc3c2c1`, the growth inhibition was -8.27%.

With `C1CCc2c(nc3nnnn3c2N2CCOCC2)C1`, the growth inhibition was 3.85%.

For `Cc1ccc(C(=O)NCc2ccc(Cl)c(Cl)c2)o1`, the growth inhibition was 4.06%.

Take `O=C(NC1CCN(C(=O)N2c3ccccc3Sc3ccccc32)CC1)c1ccco1`: the growth inhibition is -13.8%.

Regarding `O=C(O)CCC(C(=O)O)n1c(O)c(C2=c3ccccc3=NC2=O)sc1=S` (stereo not given), the growth inhibition was -1.01%.

Consider `Cc1cc(C(=O)N2CCN(S(C)(=O)=O)CC2)sc1-c1ccccc1`, for which the growth inhibition was 3.48%.

In the case of `O=c1[nH]c2ccccc2n1Cc1ccc(F)cc1`, the growth inhibition is -4.46%.

As for `COC(=O)CCc1n[nH]c(=O)[nH]c1=O`, the growth inhibition was 9.25%.

On to `COc1ccc(C(=S)N(C)C)cc1OC`, for which the growth inhibition is 16.9%.

Take `CCCCn1c(CNC(=O)C(C)(C)C)nc2ccccc21`: the growth inhibition was -12%.

`C/C(NCCN1CCOCC1)=C(\C#N)C(N)=O`: the growth inhibition was -6.1%.

Take `O=C(Nc1ccc(Br)cc1F)C1CCCN(S(=O)(=O)c2cnc[nH]2)C1` (stereo not given): the growth inhibition is -10.9%.

As for `CCN1CCN(C(=O)Cn2ncc3c2-c2ccccc2OC3)CC1`, the growth inhibition was 0.8%.

In the case of `CC1CCc2nn(CC(=O)N3CCCCCC3)cc2C1` (stereo not given), the growth inhibition is 1.8%.

Turning to `Nc1nnc(N2CCc3ccccc32)s1`, the growth inhibition is 16.4%.

As to `COc1ccc(-c2nnc(SCC(=O)Nc3cc(F)ccc3C)o2)cc1`, the growth inhibition is 4.39%.

On to `CCc1nnc(NC(=O)CSc2nc3c(c(=O)n2CC)SC(C)C3)s1` (stereo not given), for which the growth inhibition was -4.29%.

Regarding `O=C(O)CCc1nnc2n(Cc3ccc(F)cc3)c(=O)c3ccccc3n12`, the growth inhibition is 5.36%.

Regarding `CC(=O)NCCc1cc2ccc(C)c(C)c2[nH]c1=O`, the growth inhibition is -18.7%.

Turning to `O=C(Cn1c(=O)oc2cc(S(=O)(=O)N3CCCC3)ccc21)N1CCN(c2ccccn2)CC1`, the growth inhibition is 6.56%.

As for `COc1ccc(-c2cn3c(C)c(C(=O)NC(C)(C)C)sc3n2)cc1`, the growth inhibition was -9.73%.

The next assay can be described thus: viability gain of MRP-1-high H69AR cells under doxorubicin, pilot screen, MRP-1 activator project, CellTiter-Glo, duplicate (AID 807;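 active = viability increase at or above a cutoff of the median across tested compounds plus 3 SD, cut at about 8.5% in these data, passing the limit was not always enough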;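 note: compound pretreatment 18-22 h then 72 h combined with doxorubicin; 0% = doxorubicin alone and 100% = vehicle without doxorubicin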). To be noted: H69AR viability with doxorubicin, CellTiter-Glo luminescence; at 10 µM; stronger effect = higher value. (In general: In ATP-based viability assays light output follows the ATP content of the culture.)
Consider `CCCCOC(=O)c1ccc(NC(=O)CSCc2n[nH]c(=O)[nH]2)cc1`, for which the viability increase is 0.11%.

Take `CCNc1nc(NCC)nc(-n2nc(C)cc2C)n1`: the viability increase was -0.22%.

For the molecule `CCOC(=O)c1cc(NC(=O)NCc2ccco2)c(C)nc1C`, the viability increase is -3.46%.

Take `COc1cc2c(=O)n(Cc3ccccc3)c(=O)n(CC(=O)NCC3CCCO3)c2cc1OC` (stereo not given): the viability increase was -0.67%.

In the case of `CCC(CO)N=CC1=C(O)CC(C)(C)CC1=O` (stereo not given), the viability increase was -0.8%.

As to `COC(=O)CCSCC(=O)Nc1nnc(C)s1`, the viability increase is -0.31%.

`COc1cc(OC)nc(NC(=O)C(C)C)n1`: the viability increase is -0.57%.

As to `CC(NC(=O)c1ccco1)C(c1cccs1)N1CCOCC1` (stereo not given), the viability increase is -2.37%.

For `CCn1ccnc1C(O)c1cccc(OC)c1OC` (stereo not given), the viability increase was -0.74%.

With `Cc1cc(C)nc(SCC(=O)Oc2ccc3oc(=O)cc(C)c3c2)n1`, the viability increase was -3.67%.

Turning to `CCCCCn1c(N(C)Cc2ccccc2)nc2c1c(=O)[nH]c(=O)n2C`, the viability increase is -0.81%.

For `Cc1cc(C)cc(-n2cc3c(=O)n(C)c(=O)n(C)c3c2)c1`, the viability increase is -1.71%.

As for `O=C(C1CC(=O)N(C2CCCC2)C1)N1CCN(c2ccc(F)cc2)CC1` (stereo not given), the viability increase was 0.11%.

On to `COC(=O)C1=CN(C)C=C(C(=O)OC)C1c1ccsc1`, for which the viability increase was -0.22%.

Regarding `CCCC(=O)c1c(NC)cc(C)oc1=O`, the viability increase was -0.53%.

For the molecule `CCOc1cccc(C2c3c(oc4ccccc4c3=O)C(=O)N2c2ccccn2)c1` (stereo not given), the viability increase is -2.2%.

For `CN(C)CCNC(=O)c1ccc2c(c1)N(Cc1ccc(F)cc1)CCS2`, the viability increase was -6.05%.

Regarding `COc1ccc2cc(CCNC(=O)C3CCCC3)c(=O)[nH]c2c1`, the viability increase is -0.27%.

Regarding `Cc1cc(C(=O)CN2CC(C)OC(C)C2)c(C)n1-c1ccccc1` (stereo not given), the viability increase was -1.04%.

Consider `Cc1ccc2oc(=O)c3cc(C(=O)NCc4ccco4)sc3c2c1`, for which the viability increase is -2.9%.

Take `C1CCc2c(nc3nnnn3c2N2CCOCC2)C1`: the viability increase was 1.82%.

As for `Cc1ccc(C(=O)NCc2ccc(Cl)c(Cl)c2)o1`, the viability increase is 0.03%.

`O=C(NC1CCN(C(=O)N2c3ccccc3Sc3ccccc32)CC1)c1ccco1`: the viability increase is -3.6%.

Take `O=C(O)CCC(C(=O)O)n1c(O)c(C2=c3ccccc3=NC2=O)sc1=S` (stereo not given): the viability increase was -4.54%.

On to `Cc1cc(C(=O)N2CCN(S(C)(=O)=O)CC2)sc1-c1ccccc1`, for which the viability increase was -2.61%.

As to `O=c1[nH]c2ccccc2n1Cc1ccc(F)cc1`, the viability increase was 1.93%.

In the case of `COC(=O)CCc1n[nH]c(=O)[nH]c1=O`, the viability increase is 0.89%.

As for `COc1ccc(C(=S)N(C)C)cc1OC`, the viability increase was -0.25%.

In the case of `CCCCn1c(CNC(=O)C(C)(C)C)nc2ccccc21`, the viability increase is -1.15%.

Take `C/C(NCCN1CCOCC1)=C(\C#N)C(N)=O`: the viability increase was -0.51%.

With `O=C(Nc1ccc(Br)cc1F)C1CCCN(S(=O)(=O)c2cnc[nH]2)C1` (stereo not given), the viability increase was 2.99%.

With `CCN1CCN(C(=O)Cn2ncc3c2-c2ccccc2OC3)CC1`, the viability increase is -1.74%.

As for `CC1CCc2nn(CC(=O)N3CCCCCC3)cc2C1` (stereo not given), the viability increase was -0.62%.

For the molecule `Nc1nnc(N2CCc3ccccc32)s1`, the viability increase is -4.19%.

As to `COc1ccc(-c2nnc(SCC(=O)Nc3cc(F)ccc3C)o2)cc1`, the viability increase is 1.69%.

For the molecule `CCc1nnc(NC(=O)CSc2nc3c(c(=O)n2CC)SC(C)C3)s1` (stereo not given), the viability increase is -0.18%.

For the molecule `O=C(O)CCc1nnc2n(Cc3ccc(F)cc3)c(=O)c3ccccc3n12`, the viability increase was -0.62%.

As to `CC(=O)NCCc1cc2ccc(C)c(C)c2[nH]c1=O`, the viability increase was -1.53%.

Take `O=C(Cn1c(=O)oc2cc(S(=O)(=O)N3CCCC3)ccc21)N1CCN(c2ccccn2)CC1`: the viability increase is 0.96%.

Turning to `COc1ccc(-c2cn3c(C)c(C(=O)NC(C)(C)C)sc3n2)cc1`, the viability increase was -5.94%.
